Screening results (PubChem BioAssay)
Apaf1 activ: activators of human Apaf-1 apoptosome; O14727; Apaf-1 apoptosome caspase-3 activation, DEVD-Rh110 fluorescence; stronger effect = lower value; activity change, negative = activation, % at 20 µM; hit rate 0.31% among 330,000;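 active means activity change at or below -40% at 20 µM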
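Material: reconstituted apoptosome of Apaf-1, cytochrome c, caspase-9, procaspase-3; times: 30 min preincubation, 50 min reaction, room temperature; measured by: fluorescence, 540 nm emission, 480 nm excitation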
Rh110 interf act: interferes with Rh110 fluorescence, flagging false Apaf-1 activators | shares compounds with Apaf1 activ | Rh110 fluorescence interference, quenched caspase reaction, Ex480/Em540 | fluorescence interference (activity change), % at 20 µM, hits read low | 980 tested, under 10 active | AID 504616;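 active means mean activity change at or below -40% when tested at 20 µM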
Apaf-1 act conf: Apaf-1 (human) activation, single-dose confirmed. reconstituted apoptosome caspase-3 activity, DEVD-Rh110 fluorescence; stronger effect = lower value. shares compounds with Apaf1 activ. activity change, negative = activation, % at 20 µM. hit rate 5% among 980;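 active means mean activity change at or below -40%, meaning activation of 40% or more, at 20 µM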
Hits are given with their value; i = inactive; nt = not tested or not shown. A selection follows.

SMILES	Apaf1 activ	Rh110 interf act	Apaf-1 act conf
O=C(COC(=O)/C=C/c1ccc(OC(F)F)cc1)NC1CCCCCC1	-64	i	i
CC(C)n1cnc2c(N(C)c3ccccc3)nc(N(CCN(C)C)Cc3ccccc3)nc21	i	nt	nt
O=C(Nc1ccc2ccccc2n1)Nc1cccs1	-58	i	i
COC(=O)c1c(C(=O)OC)c2cccc3cc(-c4ccccc4)c4ccc1c4n32	i	nt	nt
CCOc1ccc(-c2nc(CSc3nnc(N)s3)cs2)cc1	-523.1	i	i
CCO/C=C1/C(=O)N(C)C(=O)c2cc(OC)ccc21	i	nt	nt
CCO/C=C1\SC(=S)N(c2ccc(Cl)cc2)C1=O	-109	i	i
CCn1nc(C)c(NC(=O)CCSc2nc(-c3ccco3)cc(C(F)(F)F)n2)c1C	-246	i	i
Cc1cccnc1NC(=O)c1ccc(OCC2CCCO2)cc1 (centres undefined)	i	nt	nt
COC(=O)C1=C(C)N(Cc2ccccc2)C(=NCc2cccc(C(F)(F)F)c2)N[C@H]1c1cccc(C(F)(F)F)c1	i	nt	nt
O=C1c2ccccc2C(=O)c2[nH]c(=O)[nH]c21	i	nt	nt
COc1ccc(-n2nc(C(=O)NCC(=O)NC3CCCC(C)C3C)c3ccccc3c2=O)c(OC)c1 (centres undefined)	i	nt	nt
CN1CCC[C@@H]1CCNC(=O)c1c(-c2ccc3c(c2)OCO3)noc1-c1ccsc1	i	nt	nt
O=C(CCCC(=O)OCC(Cl)=C(Cl)Cl)Nc1ccccc1F	-61	i	i
CCOCCCn1c(SCC(=O)Nc2cc(C(C)(C)C)nn2-c2ccccc2)nc2ccccc2c1=O	i	nt	nt
O=C(O)c1ccc(NC2=C(N3CCOCC3)C(=O)c3ccccc3C2=O)cc1	i	nt	nt
CC1=NN(c2ccc(Cl)cc2)C(=O)C1C(c1ccccc1O)c1c(C)[nH]n(-c2ccc(Cl)cc2)c1=O (centres undefined)	i	nt	nt
CC(C)Cn1c(N)c(C(=O)NCC2CCCO2)c2nc3ccccc3nc21 (centres undefined)	i	nt	nt
Cc1ccc(SC2=C(Sc3ccc(C)cc3)C(=O)c3ccccc3C2=O)cc1	i	nt	nt
O=C(NCc1ccco1)Nc1ccc2nsnc2c1	i	nt	nt
Cc1nn(-c2ccccc2)c(N2CCCC2)c1/C=C1\N=C(c2ccc(OC(C)C)cc2)OC1=O	i	nt	nt
C#CCOCCOCCOCCNc1nc(N2CCN(C(=O)CCCCCCCCCCNC(=O)Cn3cc(CCCCCN)nn3)CC2)nc(N2CCN(C(=O)CCCCCCCCCCNC(=O)[C@H](CO)n3cc(CCCCCN)nn3)CC2)n1	i	nt	nt
COc1ccc(-n2nc(C(=O)NCC(=O)NC3CCCC(C)C3C)c3ccccc3c2=O)cc1 (centres undefined)	i	nt	nt
Cc1cccc(NC(=O)CN(C)S(=O)(=O)c2cccc3cccnc23)c1C	-164	i	i
CCOc1cc(C2C(C(C)=O)=C(O)C(=O)N2CCc2c[nH]c3ccccc23)ccc1O (centres undefined)	i	nt	nt
SMILES	Apaf1 activ	Rh110 interf act	Apaf-1 act conf
CC(=O)N1CCN(C(=S)Nc2ccc(SC(F)F)cc2)CC1	i	nt	nt
CC(OC(=O)c1nn(C)c(=O)c2ccccc12)C(=O)NC1CCCCC1C (centres undefined)	-49.7	i	i
Cc1ccc(S(=O)(=O)NC(=O)Nc2ccc(N(C)C)cc2)cc1	i	nt	nt
CN1CCCC1CCNc1ccc2sc3ccccc3c(=O)c2c1 (centres undefined)	i	nt	nt
COc1cccc(/C=N/NC(=O)NC23CC4CC(CC(C4)C2)C3)c1O	i	nt	nt
O=C(NCc1cccs1)c1cccc(S(=O)(=O)N2CCCCC2)c1	i	nt	nt
CC(C)(C)c1cc(C(=O)N2CCN(c3ncccn3)CC2)ccn1	-50	i	i
Cc1c(/C=N/Nc2nc3ccccc3[nH]2)c2ccccc2n1C	i	nt	nt
NC(=O)/C(=C/c1ccc2c(c1)OCO2)NC(=O)c1ccco1	-44	i	i
COCCn1c(N)c(C(=O)NCC2CCCO2)c2nc3ccccc3nc21 (centres undefined)	i	nt	nt
CSCCC(NC(=O)c1ccccc1Br)C(=O)N1CCN(C(C)=O)CC1 (centres undefined)	i	nt	nt
CNC[C@H](Cc1cccc2ccccc12)NC[C@H](CCSC)NCC1CCC(C(C)(C)C)CC1 (some centres undefined)	i	nt	nt
CC(C)(C)c1cc(CCC(=O)Nc2ccncc2)cc(C(C)(C)C)c1O	-450.4	i	i
CCN(CC)C(=O)C(=O)c1c(-c2ccccc2)[nH]c2ccccc12	-510	i	i
O=C1Nc2cc(Cl)c(Cl)cc2N(O)N1c1cccc(Cl)c1	i	nt	nt
Cc1cccc(C)c1NC(=O)CSc1nnc(-c2ccco2)c(-c2ccco2)n1	i	nt	nt
CC(=O)[C@H]1[C@@H]2C(=O)N(c3cccc(Cl)c3)C(=O)[C@@H]2[C@H]2c3ccccc3C=CN21	i	nt	nt
CCOC(=O)c1[nH]c(COC(=O)c2ccccc2NC(=O)c2ccco2)c(C(=O)OCC)c1C	-383	i	i
Oc1ccc(N=Cc2ccc(O)c(O)c2)cc1	i	nt	nt
